≈ marks a conversion by molar mass, not a printed value.
How the values were obtained:
Platelet = test: Inhibition of ADP-induced platelet aggregation in platelet-rich human plasma; format: functional
Method in brief: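 Human platelet-rich plasma; aggregation triggered by 10 µM ADP; IC50 determined.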

Liver microsome [1] = test: Metabolic stability in human liver microsomes assessed as compound remaining; format: ADME
Method in brief: (§1)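 Liver microsome stability: percent of compound remaining after incubation with […] (3 µM microsomes in some cases).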

Liver microsome [2] = test: Metabolic stability in rat liver microsomes assessed as compound remaining; format: ADME; method in brief: as §1
P2Y purinoceptor 1 [3] = biological target: T1, P2Y purinoceptor 1 (Homo sapiens, UniProt P47900); test: Antagonist activity at P2Y1 receptor in human platelets by FLIPR assay in presence of 2-methylthio-ADP
T1 sequence (P47900 whole entry): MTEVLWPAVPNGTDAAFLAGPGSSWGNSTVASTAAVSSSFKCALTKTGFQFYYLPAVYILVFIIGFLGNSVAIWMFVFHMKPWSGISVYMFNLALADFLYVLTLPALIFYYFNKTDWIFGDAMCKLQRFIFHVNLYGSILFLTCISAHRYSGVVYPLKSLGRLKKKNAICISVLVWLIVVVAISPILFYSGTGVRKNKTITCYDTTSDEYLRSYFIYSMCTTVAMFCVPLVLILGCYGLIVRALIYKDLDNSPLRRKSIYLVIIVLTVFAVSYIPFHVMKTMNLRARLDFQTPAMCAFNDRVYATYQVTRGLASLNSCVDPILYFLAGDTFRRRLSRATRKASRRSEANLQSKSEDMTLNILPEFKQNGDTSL
Method in brief: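 Washed human platelets with endogenous P2Y1; calcium signalling read by FLIPR with reduced protein (~0.1% BSA); agonist 2-methylthio-ADP at 1 µM; IC50 given as mean ± SD.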

[4] = Aqueous solubility of the compound at pH 6.5; format: physicochemical; conditions: aqueous medium
Method in brief: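 Aqueous solubility taken on crystalline material: free base at pH 6.5, mono-methanesulfonic acid salt at pH 3.9.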

Liver microsome [5] = test: Metabolic stability in human liver microsomes assessed as GSH adduct formation; format: ADME
Method in brief: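 Human liver microsomes incubated with glutathione to detect reactive intermediates; GSH adduct (M+GSH) measured as percent.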

P2Y purinoceptor 1 [6] = biological target: T1, P2Y purinoceptor 1; test: Binding affinity to P2Y1 receptor in human platelets

Compound | IC50 (Platelet) | Stability (Liver microsome [1]) | Stability (Liver microsome [2]) | IC50 (P2Y purinoceptor 1 [3]) | solubility [4] | Stability (Liver microsome [5]) | Ki (P2Y purinoceptor 1 [6])
CC(C)(C)CN1CCC2(CC1)CN(c1ccccc1NC(=O)Nc1csc(Cl)n1)c1c(O)ccc(Cl)c12 | 170 nM | 87% | 66% | 0.03 nM |  |  | 
CC(C)(C)CN1CCC2(CC1)CN(c1ccccc1NC(=O)Nc1ccc(OC(F)(F)F)cc1)c1c(O)ccc(C(F)(F)F)c12 | 130 nM | 100% | 98% | 0.14 nM |  |  | 
CC(C)(C)CN1CCC2(CC1)CN(c1ccccc1NC(=O)Nc1nc3ccc(F)cc3s1)c1c(O)ccc(Cl)c12 | 230 nM | 100% | 89% | 0.06 nM |  |  | 
CC(C)(C)CN1CCC2(CC1)CN(c1ccccc1NC(=O)Nc1ccc(OC(F)(F)F)cc1)c1c(O)cccc12 | 1600 nM | 80% | 87% | 0.23 nM | 30 µg/mL (≈ 52.8 µM) | Unstable | 4 nM

From ChEMBL document CHEMBL3286275, “Identification of 1-{2-[4-chloro-1'-(2,2-dimethylpropyl)-7-hydroxy-1,2-dihydrospiro[indole-3,4'-piperidine]-1-yl]phenyl}-3-{5-chloro-[1,3]thiazolo[5,4-b]pyridin-2-yl}urea, a potent, efficacious and orally bioavailable P2Y(1) antagonist as an antiplatelet agent” (Bioorg Med Chem Lett, 2014)
